# Data taken from PubChem BioAssay.
# Active and inactive are the calls of the source.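 How the source made its calls, unless noted: active means a full or partial loss of lipid-probe fluorescence in the fish gall bladder, intestine or both, judged by eye; inactive means no fluorescence loss, or compound toxic to the fish.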
# How the values were obtained:
# [1] = inhibitors of TNFa-induced NFkB p65 translocation, primary screen, imaging, HUVEC, MLSMR starter and 10KST1 sets (AID 438;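 active means inhibition above 20% together with a positive visual image hit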;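 further: compound added about 3h40 before a 20 min TNFalpha stimulation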;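 on inhibition: signal is the nuclear over cytoplasmic p65 intensity ratio per well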); details: HUVEC TNFa-induced p65 nuclear translocation; cell count: measured here: nuclei count (cytotoxicity indicator), at 2.08 µM; inhibition: at 2 µM, stronger effect = higher value, 0% TNFa-plus-vehicle, 100% no-TNFa wells
# [2] = endothelial E-selectin expression blockers – imaging, HUVEC, immunofluorescence, MLSMR starter and 10KST1 sets, primary screen (AID 487;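 active means visually confirmed hit in the image check and inhibition above 20%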;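 on inhibition: signal is fraction of cell area covered by stained E-selectin grains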;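 on nuclei count: 100% = median nuclei count of all wells on the same plate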); details: HUVEC TNFalpha-induced E-selectin immunofluorescence imaging, at 2 µM; inhibition: stronger effect = higher value; nuclei count: measured here: cell number, toxicity
# [3] = Primary imaging screen for DUSP6 inhibitors that restore phospho-Erk in transfected HeLa cells, chemical complementation (AID 609;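 active means compounds giving at least 50% inhibition in the cell-based MKP-3 phosphatase rescue imaging test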;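 on inhibition: phospho-Erk level distribution per well compared with pooled transfected vehicle control wells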); details: HeLa MKP-3 transfected, phospho-Erk imaging KS statistic, at 10 µM, cells stimulated with TPA for 15 min
# [4] = target: Dual specificity protein phosphatase 6 (Homo sapiens) (UniProt Q16828); experiment: as above; details: HeLa MKP-3 transfected, phospho-Erk imaging KS statistic; at 10 µM; stronger effect = higher value; cells stimulated with TPA for 15 min
# Sequence of Dual specificity protein phosphatase 6 (Homo sapiens) (Q16828 whole entry, looked up): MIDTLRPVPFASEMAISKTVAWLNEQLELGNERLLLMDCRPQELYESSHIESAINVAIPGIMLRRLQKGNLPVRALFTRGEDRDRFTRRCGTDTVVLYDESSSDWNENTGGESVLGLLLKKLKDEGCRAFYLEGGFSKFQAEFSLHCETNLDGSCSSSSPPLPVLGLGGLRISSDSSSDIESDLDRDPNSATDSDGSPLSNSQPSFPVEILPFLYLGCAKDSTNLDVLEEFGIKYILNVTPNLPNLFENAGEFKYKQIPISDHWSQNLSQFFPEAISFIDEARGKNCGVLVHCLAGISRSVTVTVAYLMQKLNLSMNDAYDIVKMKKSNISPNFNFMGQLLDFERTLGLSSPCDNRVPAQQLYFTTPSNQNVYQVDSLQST
# [5] = target: Voltage-gated potassium channel subunit beta-2 (Rattus norvegicus) (UniProt P62483); experiment: inhibitors of rat Kvbeta2 reductase activity – biochemical, NADPH fluorescence, primary screen (AID 622;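 active means fluorescence slope higher than the sample average by over 3 SD, cut at about -0.22 in these data, passing the limit was not always enough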;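 further: slope of raw intensity against log time taken from 70 to 1610 s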); details: recombinant KvBeta, 4-cyanobenzaldehyde reduction, at 10 µM, stronger effect = higher value
# Sequence of Voltage-gated potassium channel subunit beta-2 (Rattus norvegicus) (P62483 whole entry, looked up): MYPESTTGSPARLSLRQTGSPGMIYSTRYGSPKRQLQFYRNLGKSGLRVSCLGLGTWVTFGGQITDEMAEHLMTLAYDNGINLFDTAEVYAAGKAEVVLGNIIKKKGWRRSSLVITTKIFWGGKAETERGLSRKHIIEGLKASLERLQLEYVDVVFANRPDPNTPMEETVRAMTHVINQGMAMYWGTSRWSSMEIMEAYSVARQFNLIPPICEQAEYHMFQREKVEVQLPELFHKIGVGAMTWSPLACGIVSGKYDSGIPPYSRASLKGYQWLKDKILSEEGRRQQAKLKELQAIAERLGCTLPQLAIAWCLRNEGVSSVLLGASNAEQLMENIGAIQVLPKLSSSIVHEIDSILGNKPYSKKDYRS
# [6] = target: Voltage-gated potassium channel subunit beta-2 (Rattus norvegicus) (UniProt P62483); experiment: enhancers of rat Kvbeta2 NADPH turnover – biochemical, NADPH fluorescence, primary screen (AID 623;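 active means NADPH fluorescence slope more negative than the mean of all samples by about 3 SD, 99.7% confidence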;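 further: fluorescence intensity change per second fitted from 20 to 320 s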); details: Recombinant KvBeta, NADPH fluorescence decrease slope, 10 min; at 10 µM; stronger effect = lower value
# [7] = target: Alpha-2C adrenergic receptor (Homo sapiens) (UniProt P18825); experiment: compounds altering alpha2C-coupled GIRK flux – cell-based, HEK293 alpha2C/GIRK1/2, thallium flux, primary screen (AID 624;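 active means fluorescence slope after compound addition differing from the mean of all screened samples at 99.7% confidence, in either direction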;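 further: slope of fluorescence ratio to pre-addition baseline per second over 15 to 24 s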); details: thallium flux BTC fluorescence, at 10 µM, actives lie on both sides
# Sequence of Alpha-2C adrenergic receptor (Homo sapiens) (P18825 whole entry, looked up): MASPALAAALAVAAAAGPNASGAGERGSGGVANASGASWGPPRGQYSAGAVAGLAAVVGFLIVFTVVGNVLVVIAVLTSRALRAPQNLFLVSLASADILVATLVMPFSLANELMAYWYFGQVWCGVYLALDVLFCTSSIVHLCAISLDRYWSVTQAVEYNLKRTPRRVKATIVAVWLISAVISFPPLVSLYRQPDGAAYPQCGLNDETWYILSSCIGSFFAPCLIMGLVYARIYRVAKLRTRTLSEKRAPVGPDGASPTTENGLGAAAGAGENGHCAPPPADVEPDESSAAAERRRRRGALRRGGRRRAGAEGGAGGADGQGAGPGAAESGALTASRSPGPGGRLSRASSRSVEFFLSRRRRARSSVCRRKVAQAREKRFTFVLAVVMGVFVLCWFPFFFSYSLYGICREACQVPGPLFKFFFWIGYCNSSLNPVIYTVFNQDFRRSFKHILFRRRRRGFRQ
# [8] = inhibitors of larval lipid processing in zebrafish, primary screen, whole organism, PED6 fluorescence, gall bladder and intestine (AID 686); details: Zebrafish larvae PED6 lipid processing, fluorescence scoring; screened at 20 µM (by protocol);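 further: larvae 5 to 7 days old with five fish per well; signal comes from phospholipase A2 cleavage of quenched PED6 carried via bile; overnight exposure to compound and PED6 before scoring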
# How it was run: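 Test system – live zebrafish larvae aged 5-7 days, whole organism · Buffer or medium – E3 fish medium · Reagent – quenched phospholipase substrate PED6, 100 nM final, ingested by larvae · Doses – 20 µM single dose · Incubation – overnight compound and PED6 incubation · Technique – visual fluorescence microscopy scoring of gall bladder, gut · Read-out basis – visual per-well fluorescence inhibition score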
# [9] = loss of swimming-algae plug formation – whole organism, Chlamydomonas reinhardtii, WT vs cilia-less mutant, absorbance, 96-well, primary screen (AID 463189;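 active means inhibition at or above 50% relative to wild type and mutant plate controls; inactive means inhibition below 50%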;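 further: 0% = wild type cc124 cells in DMSO and 100% = ciliumless bld1 mutant cells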); details: Chlamydomonas reinhardtii gravitaxis, OD600 absorbance, 2 days; at 10 µM; stronger effect = higher value
# [10] = measured here: cell density z-score
# [11] = measured here: nuclear c-Myc green intensity z-score
# [12] = measured here: nuclear pErk red intensity z-score, stronger effect = higher value
SMILES,cell count [1],inhibition [1],inhibition [2],nuclei count [2] [%],"z-score [3, 10]","z-score [3, 11]","z-score [3, 12]",inhibition [4],fluorescence slope [5],NADPH fluorescence slope [6],slope [7],outcome [8],inhibition [9]
COc1ccccc1-c1nn2c(-c3ccc(C(C)(C)C)cc3)nnc2s1,509,-5.2% (inactive),-76.5% (inactive),110,-0.995,-1.37,-0.665,-7.86% (inactive),-0.42 (inactive),-3.3e-05 (inactive),0.0128 (inactive),inactive,19.8% (inactive)
CCCOc1ccc(C(C)=O)cc1CSCCC#N,298,-26.4% (inactive),-186% (inactive),136,-0.222,-1.52,0.779,7.01% (inactive),-0.462 (inactive),-0.000379 (inactive),0.00586 (inactive),inactive,17.2% (inactive)
CCOc1ccc(C2/C(=C(/O)c3ccc(F)cc3)C(=O)C(=O)N2CCCN(C)C)cc1 (centres undefined),564,-4.5% (inactive),-17% (inactive),186,-0.359,0.0868,-0.309,-1.12% (inactive),-0.388 (inactive),-3e-05 (inactive),0.00504 (inactive),inactive,-0.349% (inactive)
CCc1c(C)c(C#N)c2nc3ccccc3n2c1-n1nc(C)cc1C,609,-2.3% (inactive),-51.2% (inactive),140,-0.4,1.4,-0.335,7.93% (inactive),-0.352 (inactive),-7.9e-05 (inactive),0.00552 (inactive),inactive,-13.6% (inactive)
CCOC(=O)c1c(CN2CCCCC2)oc2ccc(OC)cc12,344,-9.3% (inactive),-46.9% (inactive),142,0.114,0.591,0.702,-7.01% (inactive),-0.416 (inactive),-0.000135 (inactive),0.00729 (inactive),inactive,4.54% (inactive)
Cc1ccc(C(=O)C2=C(O)C(=O)N(c3ncccn3)C2c2ccc(Cl)cc2)o1 (centres undefined),371,-10.1% (inactive),14.5% (inactive),94.4,-1.13,-0.679,0.195,7.83% (inactive),-0.331 (inactive),-1.3e-05 (inactive),0.00456 (inactive),inactive,5.76% (inactive)
CCc1c(C(=O)O)[nH]c2ccc(Br)cc12,581,-1.8% (inactive),-21.7% (inactive),171,-0.258,-0.825,2.03,-7.01% (inactive),-0.367 (inactive),-5.4e-05 (inactive),0.00495 (inactive),inactive,-2.83% (inactive)
COC(=O)c1ccc(C2C(C(=O)c3cc4ccccc4o3)=C(O)C(=O)N2CCCN(C)C)cc1 (centres undefined),423,-8.1% (inactive),-11.6% (inactive),167,0.389,1.47,0.581,-6.48% (inactive),-0.405 (inactive),-7.3e-05 (inactive),0.00626 (inactive),inactive,-1.14% (inactive)
CCOC(=O)C1=C(CSc2nc3c(cc2C#N)CN(C)CC3)OC(N)=C(C#N)C1c1ccccc1 (centres undefined),616,-8.1% (inactive),28.8% (inactive),169,1.95,-0.602,0.371,-5.62% (inactive),-0.384 (inactive),-4.7e-05 (inactive),0.00325 (inactive),inactive,-1.09% (inactive)
CCOc1ccc(CCNC(=O)C(O)c2ccccc2)cc1 (centres undefined),632,-0.6% (inactive),18.6% (inactive),150,-1.06,0.643,-0.425,5.57% (inactive),-0.517 (inactive),-4.4e-05 (inactive),0.0068 (inactive),inactive,25.5% (inactive)
Cc1nc2c(=O)n(C)c(=O)[nH]c2n1Cc1ccccc1,465,3.5% (inactive),-59.5% (inactive),153,0.739,0.0972,1.29,-4.7% (inactive),-0.394 (inactive),-4.2e-05 (inactive),0.00601 (inactive),inactive,-5.62% (inactive)
O=C(c1ccccc1)C(CCC(CN1CCOCC1)C(=O)c1ccccc1)CN1CCOCC1 (centres undefined),588,-0.1% (inactive),-9.4% (inactive),109,0.046,-0.626,1.7,1.75% (inactive),-0.59 (inactive),-1.8e-05 (inactive),0.00635 (inactive),inactive,24.8% (inactive)
Cc1cc(C)c(NC(=O)OCCN2CCOCC2)c(C)c1,581,-17.3% (inactive),-82.2% (inactive),168,-0.0769,-0.6,1.06,3.56% (inactive),-0.468 (inactive),-7.1e-05 (inactive),0.00577 (inactive),inactive,19.8% (inactive)
